Columns and labels:
Mus musculus [1] = assay: Biodistribution of intravenously injected [82Br]-labeled compound in muscle of BDF1 female mice bearing subcutaneous Lewis lung carcinoma after 8 hours; format: ADME, organism-based, Muscle tissue; conditions: in vivo, iv
Method in brief: (§1)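 Female BDF1 mice with subcutaneous Lewis lung carcinoma given an iv injection of [82Br]-labelled nucleoside, 47-130 μg carrying 20-60 kBq 82Br. Tissues were excised, weighed wet and γ-counted. Values are percent injected dose per gram of wet tissue, mean ± standard deviation of six animals, with organ-to-tumour ratios derived.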

Mus musculus [2] = assay: Biodistribution of intravenously injected [82Br]-labeled compound in kidney of BDF1 female mice bearing subcutaneous Lewis lung carcinoma after 0.25 hours; format: ADME, organism-based; conditions: in vivo, iv; method in brief: as §1
Mus musculus [3] = assay: Biodistribution of intravenously injected [82Br]-labeled compound in tumor of BDF1 female mice bearing subcutaneous Lewis lung carcinoma after 0.50 hours; format: ADME, organism-based; conditions: in vivo, iv, 0.5 h
Mus musculus [4] = assay: Biodistribution of intravenously injected [82Br]-labeled compound in bone of BDF1 female mice bearing subcutaneous Lewis lung carcinoma after 8 hours; format: ADME, organism-based, Bone element; conditions: in vivo, iv
Method in brief: (§2)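 82Br-labeled nucleoside given intravenously to female BDF1 mice bearing subcutaneous Lewis lung carcinoma, at 47-130 μg carrying 20-60 kBq. Mice sacrificed at each time point. Wet-weighed tissues γ-counted. Values are percent injected dose per gram wet tissue, mean ± SD, n = 6.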

Mus musculus [5] = assay: Biodistribution of intravenously injected [82Br]-labeled compound in bone of BDF1 female mice bearing subcutaneous Lewis lung carcinoma after 4 hours; format: ADME, organism-based, Bone element; conditions: in vivo, iv; method in brief: as §2
Mus musculus [6] = assay: Biodistribution of intravenously injected [82Br]-labeled compound in blood of BDF1 female mice bearing subcutaneous Lewis lung carcinoma after 2 hours; format: ADME, organism-based; conditions: in vivo, iv; method in brief: as §2
Mus musculus [7] = assay: Biodistribution of intravenously injected [82Br]-labeled compound in gut of BDF1 female mice bearing subcutaneous Lewis lung carcinoma after 0.25 hours; format: ADME, organism-based; conditions: in vivo, iv; method in brief: as §2
Mus musculus [8] = assay: Biodistribution of intravenously injected [82Br]-labeled compound in spleen of BDF1 female mice bearing subcutaneous Lewis lung carcinoma after 2 hours; format: ADME, organism-based; conditions: in vivo, iv
Mus musculus [9] = assay: Biodistribution of intravenously injected [82Br]-labeled compound in skin of BDF1 female mice bearing subcutaneous Lewis lung carcinoma after 0.25 hours; format: ADME, organism-based, Zone of skin; conditions: in vivo, iv; method in brief: as §1
Mus musculus [10] = assay: Biodistribution of intravenously injected [82Br]-labeled compound in liver of BDF1 female mice bearing subcutaneous Lewis lung carcinoma after 8 hours; format: ADME, organism-based; conditions: in vivo, iv; method in brief: as §1
Mus musculus [11] = species on record: Mus musculus; assay: Inhibition constant for influx competition with [6-3H]thymidine in mouse erythrocytes; format: functional
Method in brief: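 Freshly harvested mouse erythrocytes were exposed to various concentrations of test nucleoside and [6-3H]thymidine, and zero-trans thymidine influx was measured. Extracellular [6-3H]thymidine was measured over time by liquid scintillation counting of aliquots. The Ki for competition at the nucleoside transporter was derived by previously described methods.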

Mus musculus [12] = assay: Biodistribution of intravenously injected [82Br]-labeled compound in skin of BDF1 female mice bearing subcutaneous Lewis lung carcinoma after 4 hours; format: ADME, organism-based, Zone of skin; conditions: in vivo, iv; method in brief: as §1
Mus musculus [13] = assay: Biodistribution of intravenously injected [82Br]-labeled compound in blood of BDF1 female mice bearing subcutaneous Lewis lung carcinoma after 8 hours; format: ADME, organism-based; conditions: in vivo, iv; method in brief: as §2
Mus musculus [14] = assay: Biodistribution of intravenously injected [82Br]-labeled compound in blood of BDF1 female mice bearing subcutaneous Lewis lung carcinoma after 0.25 hours; format: ADME, organism-based; conditions: in vivo, iv; method in brief: as §2
Mus musculus [15] = assay: Biodistribution of intravenously injected [82Br]-labeled compound in bone of BDF1 female mice bearing subcutaneous Lewis lung carcinoma after 0.5 hours; format: ADME, organism-based, Bone element; conditions: in vivo, iv; method in brief: as §2
Mus musculus [16] = assay: Biodistribution of intravenously injected [131I]-labeled compound in tumor of BDF1 female mice bearing subcutaneous Lewis lung carcinoma after 1 hours; format: ADME, organism-based; conditions: in vivo, iv
Method in brief: (§3)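 Female BDF1 mice with subcutaneous Lewis lung carcinoma given i.v. 0.5-1.8 μg of 131I-labeled nucleoside (55-110 kBq). Killed at set times. Tissues weighed wet and γ-counted. Radioactivity expressed as percent injected dose per gram wet tissue, mean ± SD of six animals.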

Mus musculus [17] = assay: Biodistribution of intravenously injected [131I]-labeled compound in spleen of BDF1 female mice bearing subcutaneous Lewis lung carcinoma after 24 hours; format: ADME, organism-based; conditions: in vivo, iv; method in brief: as §3
Mus musculus [18] = assay: Biodistribution of intravenously injected [131I]-labeled compound in kidney of BDF1 female mice bearing subcutaneous Lewis lung carcinoma after 8 hours; format: ADME, organism-based; conditions: in vivo, iv
Method in brief: (§4)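 Female BDF1 mice bearing subcutaneous Lewis lung carcinoma received a single intravenous dose of 0.5-1.8 μg of the 131I-labeled nucleoside (55-110 kBq). They were sacrificed at set times, and tissues were weighed wet and γ-counted. Activity is expressed as percent of injected dose per gram of wet tissue, given as mean ± standard deviation for six animals.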

Mus musculus [19] = assay: Biodistribution of intravenously injected [131I]-labeled compound in kidney of BDF1 female mice bearing subcutaneous Lewis lung carcinoma after 0.25 hours; format: ADME, organism-based; conditions: in vivo, iv; method in brief: as §4
Mus musculus [20] = assay: Biodistribution of intravenously injected [131I]-labeled compound in gut of BDF1 female mice bearing subcutaneous Lewis lung carcinoma after 1 hours; format: ADME, organism-based; conditions: in vivo, iv; method in brief: as §4
Mus musculus [21] = species on record: Mus musculus; assay: Urinary [131I]5-iodouracil observed in BDF1 female mice bearing lewis lung tumor after 24 hr of injected [131I]-compound; format: functional, tissue-based; conditions: Urine
Mus musculus [22] = assay: Biodistribution of intravenously injected [131I]-labeled compound in tumor of BDF1 female mice bearing subcutaneous Lewis lung carcinoma after 0.50 hours; format: ADME, organism-based; conditions: in vivo, iv, 0.5 h; method in brief: as §3
Mus musculus [23] = assay: Biodistribution of intravenously injected [131I]-labeled compound in muscle of BDF1 female mice bearing subcutaneous Lewis lung carcinoma after 8 hours; format: ADME, organism-based, Muscle tissue; conditions: in vivo, iv; method in brief: as §3
Mus musculus [24] = assay: Biodistribution of intravenously injected [131I]-labeled compound in liver of BDF1 female mice bearing subcutaneous Lewis lung carcinoma after 1 hours; format: ADME, organism-based; conditions: in vivo, iv; method in brief: as §4
Mus musculus [25] = species on record: Mus musculus; assay: Urinary iodide observed in BDF1 female mice bearing lewis lung tumor after 0-0.5 hr of injected [131I]-compound; format: functional, tissue-based; conditions: Urine
Mus musculus [26] = assay: Biodistribution of intravenously injected [131I]-labeled compound in liver of BDF1 female mice bearing subcutaneous Lewis lung carcinoma after 24 hours; format: ADME, organism-based; conditions: in vivo, iv; method in brief: as §4
Mus musculus [27] = assay: Biodistribution of intravenously injected [131I]-labeled compound in blood of BDF1 female mice bearing subcutaneous Lewis lung carcinoma after 24 hours; format: ADME, organism-based; conditions: in vivo, iv; method in brief: as §4
Mus musculus [28] = species on record: Mus musculus; assay: Other urinary compounds observed in BDF1 female mice bearing lewis lung tumor after 0-0.5 hr of injected [131I]-compound; format: functional, tissue-based; conditions: Urine
Mus musculus [29] = assay: Biodistribution of intravenously injected [82Br]-labeled compound in blood of BDF1 female mice bearing subcutaneous Lewis lung carcinoma after 4 hours; format: ADME, organism-based; conditions: in vivo, iv, in the assay text read “[131I]-labeled” for “[82Br]-labeled”
Mus musculus [30] = assay: Biodistribution of intravenously injected [131I]-labeled compound in liver of BDF1 female mice bearing subcutaneous Lewis lung carcinoma after 0.50 hours; format: ADME, organism-based; conditions: in vivo, iv, 0.5 h; method in brief: as §4
Mus musculus [31] = assay: Biodistribution of intravenously injected [131I]-labeled compound in bone of BDF1 female mice bearing subcutaneous Lewis lung carcinoma after 24 hours; format: ADME, organism-based, Bone element; conditions: in vivo, iv; method in brief: as §4
Mus musculus [32] = assay: Biodistribution of intravenously injected [131I]-labeled compound in lung of BDF1 female mice bearing subcutaneous Lewis lung carcinoma after 1 hours; format: ADME, organism-based; conditions: in vivo, iv; method in brief: as §4
Mus musculus [33] = assay: Biodistribution of intravenously injected [131I]-labeled compound in stomach of BDF1 female mice bearing subcutaneous Lewis lung carcinoma after 4 hours; format: ADME, organism-based; conditions: in vivo, iv; method in brief: as §3
Mus musculus [34] = assay: Biodistribution of intravenously injected [131I]-labeled compound in skin of BDF1 female mice bearing subcutaneous Lewis lung carcinoma after 4 hours; format: ADME, organism-based, Zone of skin; conditions: in vivo, iv; method in brief: as §3
Mus musculus [35] = assay: Biodistribution of intravenously injected [131I]-labeled compound in muscle of BDF1 female mice bearing subcutaneous Lewis lung carcinoma after 24 hours; format: ADME, organism-based, Muscle tissue; conditions: in vivo, iv; method in brief: as §3
Mus musculus [36] = species on record: Mus musculus; assay: Urinary [131I]5-iodouracil observed in BDF1 female mice bearing lewis lung tumor after 6-7 hr of injected [131I]-compound; format: functional, tissue-based; conditions: Urine
Mus musculus [37] = assay: Biodistribution of intravenously injected [131I]-labeled compound in spleen of BDF1 female mice bearing subcutaneous Lewis lung carcinoma after 0.50 hours; format: ADME, organism-based; conditions: in vivo, iv, 0.5 h; method in brief: as §3

O=c1[nH]c(=O)n([C@H]2O[C@@H](CO)[C@H](O)[C@H]2F)cc1Br
Injected dose/g (Mus musculus [1]): 0.14% | Injected dose/g (Mus musculus [2]): 7.69% | Injected dose/g (Mus musculus [3]): 0.95% | Injected dose/g (Mus musculus [4]): 0.23% | Injected dose/g (Mus musculus [5]): 0.17% | Injected dose/g (Mus musculus [6]): 0.79% | Injected dose/g (Mus musculus [7]): 1.19% | Injected dose/g (Mus musculus [8]): 0.35% | Injected dose/g (Mus musculus [9]): 1.39% | Injected dose/g (Mus musculus [10]): 0.28% | Ki (Mus musculus [11]): 390 µM | Injected dose/g (Mus musculus [12]): 0.31% | Injected dose/g (Mus musculus [13]): 0.72% | Injected dose/g (Mus musculus [14]): 2.68% | Injected dose/g (Mus musculus [15]): 0.3%

O=c1[nH]c(=O)n([C@@H]2O[C@H](CO)[C@@H](O)[C@H]2F)cc1I
Injected dose/g (Mus musculus [16]): 4.1% | Injected dose/g (Mus musculus [17]): 0.5% | Injected dose/g (Mus musculus [18]): 4.1% | Injected dose/g (Mus musculus [19]): 21.1% | Injected dose/g (Mus musculus [20]): 2.5% | Radioactive constituents (Mus musculus [21]): 0% | Injected dose/g (Mus musculus [22]): 3.7% | Injected dose/g (Mus musculus [23]): 0.7% | Injected dose/g (Mus musculus [24]): 3.6% | Radioactive constituents (Mus musculus [25]): 4.7% | Injected dose/g (Mus musculus [26]): 0.1% | Injected dose/g (Mus musculus [27]): 0.16% | Radioactive constituents (Mus musculus [28]): 2.6% | Ki (Mus musculus [11]): 410 µM | Injected dose/g (Mus musculus [29]): 8.5% | Injected dose/g (Mus musculus [30]): 4.6% | Injected dose/g (Mus musculus [31]): 0.07% | Injected dose/g (Mus musculus [32]): 7% | Injected dose/g (Mus musculus [33]): 5.7% | Injected dose/g (Mus musculus [34]): 3.5% | Injected dose/g (Mus musculus [35]): 0.03% | Radioactive constituents (Mus musculus [36]): 0% | Injected dose/g (Mus musculus [37]): 2.9%
